# Source: ChEMBL document CHEMBL4028903 (J Med Chem, 2017)
# Tests used:
# [1] = Dissociation constant, pKa of compound; type: physicochemical
# [2] = Terminal half life in rat at 3 mg/kg, iv by LC-MS/MS analysis; type: ADME, organism-based; settings: in vivo, read-out: beta t1/2 (converted)
# Method in brief: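 Rats were dosed IV as a solution in 75% PEG300:25% D5W, or orally as a suspension in 0.5% methylcellulose, 0.5% Tween80 and 99% water.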
# [3] = target: T1, Bile acid receptor (Rattus norvegicus) (UniProt Q62735); test: Agonist activity at FXR in rat primary hepatocytes assessed as induction of BSEP mRNA level after 24 hrs by qPCR analysis; type: cell-based
# T1 sequence (whole entry): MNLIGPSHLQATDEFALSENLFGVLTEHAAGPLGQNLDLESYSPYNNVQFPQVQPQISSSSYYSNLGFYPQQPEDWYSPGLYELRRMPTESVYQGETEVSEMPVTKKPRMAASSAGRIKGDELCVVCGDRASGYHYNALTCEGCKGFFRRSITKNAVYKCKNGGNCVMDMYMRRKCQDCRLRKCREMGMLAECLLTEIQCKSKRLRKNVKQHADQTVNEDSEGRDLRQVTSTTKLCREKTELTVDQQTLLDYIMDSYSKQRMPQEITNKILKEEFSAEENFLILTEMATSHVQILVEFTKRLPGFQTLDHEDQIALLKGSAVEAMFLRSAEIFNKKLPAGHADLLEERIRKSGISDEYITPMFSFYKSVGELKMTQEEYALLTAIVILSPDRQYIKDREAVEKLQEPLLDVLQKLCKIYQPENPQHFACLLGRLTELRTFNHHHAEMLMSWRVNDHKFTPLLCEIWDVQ
# [4] = test system: Rattus norvegicus; test: In vivo agonist activity at FXR in po dosed Sprague-Dawley rat assessed as induction of SHP mRNA level in ileum administered once daily for 14 days measured 7 hrs post last dose on day 14 by qPCR analysis; type: functional
# [5] = test system: Rattus norvegicus; test: In vivo agonist activity at FXR in po dosed Sprague-Dawley rat assessed as induction of FGF15 mRNA level in ileum administered once daily for 14 days measured 7 hrs post last dose on day 14 by qPCR analysis; type: functional
# [6] = test system: Rattus norvegicus; test: In vivo agonist activity at FXR in Sprague-Dawley rat assessed as serum triglyceride level at 0.3 mg/kg, po administered once daily for 14 days measured 24 hrs post last dose; type: functional
# [7] = Drug uptake in Sprague-Dawley rat liver at 1 mg/kg, po qd administered via gavage measured 1 hr post last dose on day 14 by LC-MS/MS analysis; type: ADME, organism-based; settings: read-out: Drug uptake
# Method in brief: (§1)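 Drug concentration in liver was quantified from tissue homogenates, so these are total levels. Unbound liver concentration was not determined.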
# [8] = Drug uptake in Sprague-Dawley rat liver at 0.3 mg/kg, po qd administered via gavage measured 7 hrs post last dose on day 14 by LC-MS/MS analysis; type: ADME, organism-based; settings: read-out: Drug uptake; method in brief: as §1
# [9] = Drug uptake in Sprague-Dawley rat liver at 0.3 mg/kg, po qd administered via gavage measured 1 hr post last dose on day 14 by LC-MS/MS analysis; type: ADME, organism-based; settings: read-out: Drug uptake; method in brief: as §1
# [10] = Drug uptake in Sprague-Dawley rat plasma at 0.003 mg/kg, po qd administered via gavage measured 7 hrs post last dose on day 14 by LC-MS/MS analysis; type: ADME, organism-based
# [11] = test system: Rattus norvegicus; test: Dose normalized AUC (0 to 24 hrs) in Sprague-Dawley rat at 0.3 mg/kg, po qd administered via gavage measured on day 11 by LC-MS/MS analysis; type: ADME, organism-based; settings: in vivo
# [12] = test system: Rattus norvegicus; test: Dose normalized AUC (0 to 24 hrs) in Sprague-Dawley rat at 0.3 mg/kg, po qd administered via gavage measured on day 1 by LC-MS/MS analysis; type: ADME, organism-based; settings: in vivo
# [13] = test system: Rattus norvegicus; test: Dose normalized AUC (0 to 24 hrs) in Sprague-Dawley rat at 0.1 mg/kg, po qd administered via gavage measured on day 11 by LC-MS/MS analysis; type: ADME, organism-based; settings: in vivo
# [14] = test system: Rattus norvegicus; test: Dose normalized AUC (0 to 24 hrs) in Sprague-Dawley rat at 0.03 mg/kg, po qd administered via gavage measured on day 1 by LC-MS/MS analysis; type: ADME, organism-based; settings: in vivo
# [15] = AUC (0 to 24 hrs) in Sprague-Dawley rat at 3 mg/kg, po qd administered via gavage measured on day 1 by LC-MS/MS analysis; type: ADME, organism-based; design: time < 24 hr, dose 3 mg/kg, route oral; settings: in vivo
# [16] = AUC (0 to 24 hrs) in Sprague-Dawley rat at 0.3 mg/kg, po qd administered via gavage measured on day 1 by LC-MS/MS analysis; type: ADME, organism-based; design: dose 0.3 mg/kg, time < 24 hr, route oral; settings: in vivo
# [17] = AUC (0 to 24 hrs) in Sprague-Dawley rat at 0.03 mg/kg, po qd administered via gavage measured on day 1 by LC-MS/MS analysis; type: ADME, organism-based; design: time < 24 hr, dose 0.03 mg/kg, route oral; settings: in vivo
# [18] = AUC (0 to 24 hrs) in Sprague-Dawley rat at 0.003 mg/kg, po qd administered via gavage measured on day 11 by LC-MS/MS analysis; type: ADME, organism-based; design: time < 24 hr, dose 0.003 mg/kg, route oral; settings: in vivo
# [19] = Cmax in Sprague-Dawley rat at 0.1 mg/kg, po qd administered via gavage measured on day 1 by LC-MS/MS analysis; type: ADME, organism-based; design: dose 0.1 mg/kg, route oral; settings: in vivo
# [20] = Cmax in Sprague-Dawley rat at 0.03 mg/kg, po qd administered via gavage measured on day 1 by LC-MS/MS analysis; type: ADME, organism-based; design: dose 0.03 mg/kg, route oral; settings: in vivo
# [21] = Cmax in Sprague-Dawley rat at 0.01 mg/kg, po qd administered via gavage measured on day 1 by LC-MS/MS analysis; type: ADME, organism-based; design: dose 0.01 mg/kg, route oral; settings: in vivo
# [22] = Cmax in Sprague-Dawley rat at 0.003 mg/kg, po qd administered via gavage measured on day 11 by LC-MS/MS analysis; type: ADME, organism-based; design: dose 0.003 mg/kg, route oral; settings: in vivo
# [23] = Cmax in Sprague-Dawley rat at 0.003 mg/kg, po qd administered via gavage measured on day 1 by LC-MS/MS analysis; type: ADME, organism-based; design: dose 0.003 mg/kg, route oral; settings: in vivo
# [24] = Protein binding in rat plasma at 3 mg/kg, iv or 1 mg/kg, po administered via gavage by LC-MS/MS analysis; type: ADME, organism-based; settings: read-out: PPB
# [25] = Drug uptake in Sprague-Dawley rat liver at 3 mg/kg, po qd administered via gavage measured 7 hrs post last dose on day 14 by LC-MS/MS analysis; type: ADME, organism-based; settings: read-out: Drug uptake; method in brief: as §1
# [26] = AUC in rat at 1 mg/kg, po administered via gavage by LC-MS/MS analysis; type: ADME, organism-based; settings: in vivo
# Method in brief: (§2)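 Single oral dose given as a suspension in 0.5% methylcellulose, 0.5% Tween80 and 99% water. Doses were 10 mg/kg in mouse, 1 mg/kg in rat and 2 mg/kg in dog.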
# [27] = Cmax in rat at 1 mg/kg, po administered via gavage by LC-MS/MS analysis; type: ADME, organism-based; design: dose 1 mg/kg, route oral; settings: in vivo; method in brief: as §2
# [28] = test system: Canis familiaris; test: Drug metabolism in dog assessed as taurine conjugated metabolite formation at 0.5 mg/kg, iv or 2 mg/kg, po administered via gavage by LC-MS/MS analysis; type: ADME, organism-based, Canis lupus familiaris; settings: in vivo
# Method in brief: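 Plasma samples were taken from the dog PK studies. The IV solution was 20% PEG300, 5% solutol and 75% carbonate buffer pH = 8. The PO suspension was 0.5% methylcellulose, 0.5% Tween80 and 99% water. Samples were screened for taurine- and glycine-conjugated metabolites and for the acylglucuronide.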
smiles,measurement,setting,value
O=C(O)c1cc(F)c2nc(N3C4CCC3CC(OCc3c(-c5ccccc5OC(F)(F)F)noc3C3CC3)C4)sc2c1 (stereo not drawn),pKa,[1],4
same,half-life,[2],222 min
same,Activity,[3],Dose-dependent effect
same,ED50,[4],0.01 mg/kg
same,ED50,[5],0.05 mg/kg
same,Activity,[6],79%
same,concentration at 1 h,[7],159 nM
same,concentration at 7 h,[8],92.8 nM
same,concentration at 1 h,[9],84.5 nM
same,concentration at 7 h,[10],0.12 nM
same,AUC/dose,[11],633 nM·h
same,AUC/dose,[12],390 nM·h
same,AUC/dose,[13],796 nM·h
same,AUC/dose,[14],503 nM·h
same,AUC(0-t) at 24 h,[15],1.34 µM·h
same,AUC(0-t) at 24 h,[16],0.117 µM·h
same,AUC(0-t) at 24 h,[17],0.015 µM·h
same,AUC at 24 h,[18],2 nM·h
same,Cmax,[19],4.6 nM
same,Cmax,[20],1.5 nM
same,Cmax,[21],0.44 nM
same,Cmax,[22],0.26 nM
same,Cmax,[23],0.15 nM
same,fraction unbound,[24],0.001
same,concentration at 7 h,[25],640 nM
same,AUC,[26],0.307 µM·h
same,Cmax,[27],53 nM
same,Drug metabolism,[28],Metabolite_Notdetected
